Screening results (PubChem BioAssay)
CDK5 inh: inhibitors of human CDK5/p35 kinase, primary screen, biochemical, single concentration; AID 488839, 2010; 330,000 compounds, 0.01% hits; inhibition, % at 10 µM; Cyclin-dependent kinase 5 (Homo sapiens) + Cyclin-dependent kinase 5 activator 1 (Homo …; Recombinant CDK5/p35, ADP-Glo luminescence, 60 min;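 active = highest replicate inhibition of at least 50% and at least 75% of replicates reaching 50%; inconclusive = only one of the two criteria met; inactive = both criteria failed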
Target sequence (Q00535 whole entry, looked up): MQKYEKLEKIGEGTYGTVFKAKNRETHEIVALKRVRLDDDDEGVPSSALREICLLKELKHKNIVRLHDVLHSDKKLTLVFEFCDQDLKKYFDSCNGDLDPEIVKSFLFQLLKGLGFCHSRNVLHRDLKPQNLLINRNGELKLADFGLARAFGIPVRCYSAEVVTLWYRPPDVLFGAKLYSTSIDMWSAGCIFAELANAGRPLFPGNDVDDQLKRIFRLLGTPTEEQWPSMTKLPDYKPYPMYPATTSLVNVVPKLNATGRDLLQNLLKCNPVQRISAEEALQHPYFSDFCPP
Target sequence (Q15078 whole entry, looked up): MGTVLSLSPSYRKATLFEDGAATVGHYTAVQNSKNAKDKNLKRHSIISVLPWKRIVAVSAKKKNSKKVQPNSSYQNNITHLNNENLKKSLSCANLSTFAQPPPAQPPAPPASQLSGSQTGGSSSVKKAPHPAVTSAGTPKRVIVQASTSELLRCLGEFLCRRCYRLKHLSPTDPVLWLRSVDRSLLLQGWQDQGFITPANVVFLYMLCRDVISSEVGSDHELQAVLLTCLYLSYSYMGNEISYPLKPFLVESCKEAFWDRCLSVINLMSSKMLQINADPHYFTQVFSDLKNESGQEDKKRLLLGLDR
Env fusion inh: inhibitors of HIV-1 Env-driven cell-cell fusion, primary screen, HeLa-JRFL effector, CEM21 target cells, luciferase; inhibition, % at 12.3 µM; 360,000 compounds, 1.1% hits;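 active = mean replicate inhibition score of at least 50 and every replicate individually at or above 50; inconclusive = only one of the two criteria met; inactive = mean below 50 and not all replicates reaching 50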
GSIS activator: GLuc luminescence reporter in INS-1E cells, primary screen for activators of glucose-dependent secretion of insulin; INS-1E GLuc reporter insulin secretion, 2-3 h; activation, % at 16.6 µM; 370,000 compounds, 0.61% hits; AID 743287, 2014;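 active = lowest replicate activation of at least 40%, so every replicate reaches that level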
dFosB act: activators of delta FosB homodimer, primary screen, biochemical, fluorescence polarization, TAMRA-CDK5 oligo, single point | Protein FosB (Mus musculus), P13346 | purified delta FosB; percent of positive-control signal above neutral wells | activation, % at 25 µM | 340,000 compounds, 0.99% hits | AID 493131, 2011;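 active = mean activation above about 17%, with every replicate also reaching it, limit read from the data, passing the limit was not always enough; inconclusive = only one of the two conditions met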
PAX8 reporter: inhibitors of PAX8-driven TPO luciferase reporter, primary screen, RMG-I cells, single concentration | SteadyGlo, 24 h | AID 652154, 2013 | 360,000 compounds, 1.2% hits | inhibition, % at 12.6 µM;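 active = mean replicate inhibition at least 60% with every replicate also reaching 60%; inconclusive = only one of the two criteria is met; inactive = mean below 60% and not all replicates reaching 60%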;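 also: luciferase light reporting Pax8 driven TPO promoter activity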
Cneo AK release: Cryptococcus neoformans cell lysis inducers, primary screen, AK release luminescence, single concentration. C. neoformans lysis, adenylate kinase release luminescence, 4 h; normalised: neutral wells 0, clomiphene wells 100. lysis activity, % at 15 µM. 360,000 compounds, 0.2% hits. AID 651654, 2012;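 active = mean lysis activity across replicates of at least 80%, whatever share of replicates individually reach that level; inactive = mean lysis activity below 80%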
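Assay system: C. neoformans cells. Amount: yeast cell density of 5 × 10^6 cells/mL. Technique: AK luminescence. Buffer or medium: YPD. Times: static 4 h at 37 °C with compound, 1 h detection. Dosing: single-point compound dose. Read-out: lysis from increased AK signal.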
A number is an active result; i = inactive; ? = inconclusive; nt = not tested or not shown; ! = not active in a repeat; [ ] = another dose, or the depositor's remark. Hits are enriched below; roughly 2.9% of the tested compounds scored in any of these assays.

SMILES	CDK5 inh	Env fusion inh	GSIS activator	dFosB act	PAX8 reporter	Cneo AK release
Cc1cccc(COCC(Cc2ccccc2)N2CCN(C(=O)c3cccc(C)c3)CCC2=O)c1 (configuration not stated)	i	i	i	i	i	i
CC(C)CC#Cc1cnc2c(c1)C(=O)N([C@@H](C)CO)C[C@H](C)[C@H](CN(C)Cc1cncnc1)O2	nt	i	i	nt	nt	i
c1ccc(CN2CCN(c3nc(NCc4ccco4)c4ccccc4n3)CC2)cc1	i	i	i	28	nt	i
CC1=C(C(=O)OCc2ccc3c(c2)OCO3)C(c2ccc(Cl)cc2)NC(=O)N1 (configuration not stated)	i	nt	i	i	nt	i
CC1=CC(c2ccc(Cl)cc2)n2nc(NC(=O)c3ccccc3)nc2N1 (configuration not stated)	i	nt	i	i	nt	i
Cc1ccc2nc(-c3ccco3)c(Cc3ccccc3)n2c1	nt	i	i	nt	66.1	i
Cc1ccc(-c2ccc(=O)n(CC(=O)Nc3ccc4c(c3)OCCO4)n2)cc1	i	i	i	i	i	nt
Cc1cccc(OCC(=O)Nc2ccc(N3CCCC3)cc2)c1C	i	nt	i	47	nt	i
COc1ccc(C(CCNC(C)c2ccccc2)C(C)C)cc1 (configuration not stated)	nt	i	i	nt	i	i
CCNS(=O)(=O)c1ccc(CCC(=O)Nc2cc(Cl)ccc2Oc2ccccc2)cc1	i	107	nt	i	nt	i
CCNCC(=O)N1c2ccccc2CCc2ccc(NC(=O)OCC)cc21	i	nt	nt	i	nt	i
COc1ccc(CC(=O)Nc2cccc(S(=O)(=O)N3CCCCCC3)c2)cc1OC	i	68	i	i	i	i
COc1ccccc1C#Cc1ccc2c(c1)O[C@@H](CN(C)Cc1ccncc1)[C@H](C)CN([C@@H](C)CO)S2(=O)=O	nt	i	i	nt	101.3	i
CC(C)c1onc(C(=O)N2CCN(C(c3ccccc3)c3ccccc3)CC2)c1[N+](=O)[O-]	i	i	i	i	84	i
CCCC1=Nc2cc(C(=O)NCCCOCC)ccc2Sc2ccccc21	i	i	i	i	99.0	i
CCOc1ccc(/C=C/C(=O)c2cc(Br)ccc(=O)c2O)cc1	i	64	nt	i	i	nt
CCCNC(=O)N1C[C@H](O)COC[C@H]2O[C@@H](CC(=O)NCc3ccc(Cl)c(Cl)c3)CC[C@@H]21	nt	i	i	nt	i	i
Cc1ccc(C)c(S(=O)(=O)N2CCN(Cc3ccc(O)c4ncccc34)CC2)c1	i	i	i	i	73	nt
CCOc1ccc(CCNC(=O)COC(=O)c2ccc(Cl)nc2)cc1OCC	i	nt	i	i	i	i
COc1ccccc1S(=O)(=O)N1CC[C@@H]2[C@H](CO)Nc3ccc(Br)cc3[C@@H]21	nt	nt	i	nt	i	i
COc1cc2nc(NC(=O)c3ccccc3)sc(=O)c2cc1OC	i	59	i	i	i	i
Cc1ccc2c(c1)c1c3n2CCN(CCC#N)C3CCC1 (configuration not stated)	nt	71.7	i	nt	i	i
CO[C@@H]1CN(C)C(=O)c2cc(NC(C)=O)ccc2OC[C@@H](C)N(C(=O)c2ccccc2)C[C@H]1C	nt	i	i	nt	i	i
COc1ccc(Cn2c(/C=C/c3ccccc3)nc3ccccc32)cc1	i	i	nt	i	i	i
COc1cc2sc3ccc(C#Cc4ccccn4)cc3c(=O)c2cc1OC	i	56	i	i	i	i
SMILES	CDK5 inh	Env fusion inh	GSIS activator	dFosB act	PAX8 reporter	Cneo AK release
CCOC(=O)/C=C/[C@H]1CC2(CCO1)SCCCS2	i	69	i	i	i	i
Cc1cccc(COCC(Cc2ccccc2)N2CCN(C(=O)c3ccc(Cl)c(Cl)c3)CCC2=O)c1 (configuration not stated)	i	95	nt	i	i	i
COc1ccc(S(=O)(=O)N2C[C@H](O)COC[C@H]3O[C@H](CC(=O)N[C@H]4CCN(Cc5ccccc5)C4)CC[C@@H]32)cc1	nt	i	i	nt	i	i
C[C@H](CO)N1C[C@H](C)[C@@H](CN(C)C(=O)Nc2ccc(F)cc2)Oc2ccc(NS(=O)(=O)c3ccc(F)cc3)cc2C1=O	nt	i	i	nt	nt	i
Cc1cccc(NC(=S)NC(=O)c2ccco2)c1C	i	i	i	i	i	i
COc1ccc(C2=NN(C(C)=O)C(c3cccs3)C2)cc1OC (configuration not stated)	i	i	76	i	i	i
OCCN1CCN(c2nc(NCc3ccco3)c3ccccc3n2)CC1	i	nt	nt	i	nt	nt
O=S(=O)(c1ccc(Cl)cc1)N1CCCN(c2nc3ccc(Cl)cc3s2)CC1	i	91	i	?	i	nt
C/C=C/c1ccc2c(c1)O[C@H](CN(C)S(=O)(=O)c1ccc(F)cc1)[C@H](C)CN([C@@H](C)CO)S2(=O)=O	nt	nt	i	nt	i	i
C[C@@H]1CN([C@H](C)CO)C(=O)c2cc(NS(=O)(=O)c3ccccc3)ccc2O[C@@H](C)CCCCO[C@@H]1CN(C)Cc1ccc(Cl)c(Cl)c1	nt	69.0![16.7 µM]	i	nt	101.7!	i
Cc1ccccc1S(=O)(=O)NCC[C@H]1CC[C@@H](NC(=O)Nc2cccc(Cl)c2)[C@@H](CO)O1	nt	i	i	nt	i	i
COc1cccc(NC(=O)C[C@H]2CC[C@H]3[C@@H](COc4ccc(NC(=O)C5CCCC5)cc4C(=O)N3C)O2)c1	nt	nt	i	nt	i	nt
C[C@@H]1CCCCO[C@@H](CN(C)Cc2ccc(C(=O)O)cc2)[C@H](C)CN([C@@H](C)CO)C(=O)c2cc(NC(=O)NC3CCCCC3)ccc2O1	nt	i	i	nt	i	i
C=CCn1c(SC2CCOC2=O)nc2sc(C)c(C)c2c1=O (configuration not stated)	i	i	nt	i	i	i
CN1[C@@H]2c3ccc(-c4ccccc4F)c(=O)n3C[C@@H]2[C@@H](CO)[C@@H]1C(=O)NCc1ccc(F)cc1	nt	nt	i	nt	i	i
CC(C)NC(=O)N1C[C@@H]2[C@H](c3ccccc31)[C@@H](CO)N2Cc1ccccc1	nt	nt	i	nt	i	i
CON(C)C(=O)CC1(CN(Cc2ccccc2)C(=O)OC(C)(C)C)CCCCC1	i	i	i	i	i	i
O=C(N/N=C/c1ccc(-c2cccc(C(F)(F)F)c2)o1)c1ccccc1Br	i	nt	nt	i	nt	nt
N#Cc1cccc(-c2ccc3c(c2)[C@H]2[C@H](CCN2C(=O)C2CCCCC2)[C@H](CO)N3)c1	nt	nt	i	nt	66	i
